Assay outcomes deposited in PubChem by The Scripps Research Institute Molecular Screening Center.
Compounds with a hit are over-represented: about 4% of the library has one in this group of screens.
CHO parental Ca – counter-screen: ATP calcium response change in parental CHO cells | parental CHO-K1, ATP-induced calcium, Fluo-8 fluorescence | inhibition, % at 5.6 µM | 330,000 compounds, 0.63% hits | AID 463079;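 active = inhibition above that plate's mean sample inhibition plus 3 SD, cut at about 26% in these data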
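Test system: untransfected parental CHO cell line. Compound: one dose, 5.6 µM nominal. Detection: intracellular calcium via Fluo-8 no-wash fluorescent dye. Measure: % inhibition. Benchmarks: ATP-challenged DMSO wells low, unchallenged DMSO wells high.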
TAAR1 antag – antagonists of human TAAR1; Q96RJ0; CHO RD-HGA16 TAAR1, Fluo-8 calcium fluorescence, antagonist; inhibition, % at 3 µM; 360,000 compounds, 1.5% hits;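 active = inhibition above a per-plate cutoff, the mean inhibition of test compounds on that plate plus 3 SD, cut at about 49% in these data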
Target sequence (Q96RJ0 whole entry, looked up): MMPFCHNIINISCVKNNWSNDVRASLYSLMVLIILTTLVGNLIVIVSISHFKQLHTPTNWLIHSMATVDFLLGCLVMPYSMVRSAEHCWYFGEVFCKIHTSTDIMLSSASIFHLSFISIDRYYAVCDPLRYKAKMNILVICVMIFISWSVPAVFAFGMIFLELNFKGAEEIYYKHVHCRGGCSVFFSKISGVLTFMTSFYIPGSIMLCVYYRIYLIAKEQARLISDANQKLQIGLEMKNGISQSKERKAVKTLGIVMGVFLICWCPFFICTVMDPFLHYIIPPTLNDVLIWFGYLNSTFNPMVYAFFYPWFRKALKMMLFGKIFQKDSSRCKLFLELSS
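test system = CHO RD-HGA16 cells bearing hTAAR1 | replication = singlicate | controls = DMSO-only wells and EC80 β-PEA-stimulated wells | reagent = EC80 β-phenethylamine stimulus | read-out basis = percent inhibition of PEA-evoked calcium signal, max/basal emission ratio | schedule = seeding 17-24 h prior, 75-min 37 °C, 30-min RT dye loading | signal = kinetic Fluo-8 calcium fluorescence measurement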
OX1R antag-1 – antagonists of human orexin 1 receptor. AID 434989. inhibition, % at 5 µM. CHO/OX1R cells, Fluo-8 calcium fluorescence, orexin A. 330,000 compounds, 0.43% hits;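 active = inhibition above its plate's threshold, mean inhibition of all tested compounds on the plate plus 3 SD, cut at about 37% in these data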
Target sequence (O43613 whole entry, looked up): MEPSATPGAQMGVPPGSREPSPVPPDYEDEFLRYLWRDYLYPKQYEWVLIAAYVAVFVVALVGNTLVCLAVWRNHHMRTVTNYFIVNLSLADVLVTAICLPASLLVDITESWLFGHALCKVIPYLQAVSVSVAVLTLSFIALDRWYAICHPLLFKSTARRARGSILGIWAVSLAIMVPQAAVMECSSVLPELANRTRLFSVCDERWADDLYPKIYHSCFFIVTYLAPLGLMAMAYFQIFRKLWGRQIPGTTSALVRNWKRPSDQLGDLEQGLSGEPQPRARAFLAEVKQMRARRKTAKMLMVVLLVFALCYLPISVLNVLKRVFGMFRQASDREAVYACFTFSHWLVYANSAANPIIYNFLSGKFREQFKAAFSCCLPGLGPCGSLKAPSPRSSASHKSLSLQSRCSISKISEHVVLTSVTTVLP
OX1R antag-2 – OX1R (human) antagonism | O43613 | OX1R-expressing cells, FRET antagonist read-out | inhibition, % at 6.6 µM | 330,000 compounds, 1.8% hits | AID 485270; in the data active = inhibition mostly above about 38%, no sharp cut-off; inactive = mostly below about 40%
TAAR1 agonist – human TAAR1 agonism | Q96RJ0 | CHO RD-HGA16 TAAR1, Fluo-8 calcium fluorescence; vehicle wells 0%, saturating PEA agonist 100% | activation, % at 3 µM | 360,000 compounds, 0.99% hits;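 active = activation above the mean activation of all test compounds in the run plus 3 SD, cut at about 38% in these data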
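Test system: RD-HGA16 (CHO) cells co-expressing Gα16 and hTAAR1 | Doses: Single dose, 3 µM | Schedule: 17-24 h seeding, 75 min 37 °C dye, 30 min RT | Evaluation: % activation from peak over basal fluorescence ratio, DMSO-to-PEA scaled | Technique: Kinetic Fluo-8 calcium fluorescence | Benchmarks: Low control DMSO, high control PEA (EC100)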
Large screens that a line does not name were inactive.

O=C(CSc1nnc(CN2CCCC2)n1-c1ccccc1)c1ccc2c(c1)OCO2	none
CC1=C(C)/C(=N\OS(=O)(=O)c2ccccc2)C=CC1=O	CHO parental Ca 65.4, OX1R antag-1 74.4, OX1R antag-2 149.5 (no result: TAAR1 antag, TAAR1 agonist)
Cc1c(C(=O)NC(C)c2ccccn2)oc2c(Cl)cccc12 (stereo not drawn)	none (no result: CHO parental Ca, OX1R antag-1, OX1R antag-2)
O=C(O)c1ccc2c3c(cccc13)C(=O)N(c1ccccc1)C2=O	OX1R antag-2 57.5
O=C(Nc1nnc(-c2ccco2)o1)c1ccc([N+](=O)[O-])s1	OX1R antag-2 66.0
Cc1nc(SCc2nc3ccc(Cl)cc3[nH]2)c2oc3ccccc3c2n1	none
COc1ccc(CCNC(=O)c2ccccc2NC(=O)C2=C(C)OCCS2)c(OC)c1	OX1R antag-2 64
CN(C)C(CNC(=O)c1ccc(C2SCCS2)cc1)c1ccccc1 (stereo not drawn)	TAAR1 agonist 38
O=C(CCC(=O)OCC(=O)c1ccc([N+](=O)[O-])cc1)Nc1ccccc1Cl	OX1R antag-2 58 (no result: TAAR1 antag, TAAR1 agonist)
CC(=O)Nc1ccc(S(=O)(=O)Nc2nc3nc(-c4ccccc4)cc(-c4ccccc4)n3n2)cc1	none
COc1ccc(NC2CCCN(C(=O)c3ccc(C(C)=O)cc3)C2)cc1 (stereo not drawn)	none (no result: CHO parental Ca, OX1R antag-1, OX1R antag-2)
Cc1cc(C)c(OCC(=O)Nc2nc3ccccc3[nH]2)c(C)c1	TAAR1 antag 49, TAAR1 agonist 42
COc1ccc(OC)c(-c2csc(NC(=O)Cn3[nH]c(=O)c4ccccc4c3=O)n2)c1	TAAR1 antag 54
COc1ccc2cc(C(=O)/C=C/c3cc(OC)c(OC)c(OC)c3)ccc2c1	OX1R antag-2 70
CCOC(=O)[C@]12CCCC=C1N(CCc1ccc(OC)c(OC)c1)C(=O)[C@H](CC(=O)NCCc1ccccc1OC)C2	TAAR1 agonist 46.2 (no result: CHO parental Ca, OX1R antag-1, OX1R antag-2)
COC(=O)c1ccc(C(=O)OC)c(NC(=S)N2CCC(C)CC2)c1	none
COc1ccc(-n2nc3c(N)n[nH]c3cc2=O)cc1	OX1R antag-2 54
CCCCn1c(SCc2nc(N)nc(Nc3ccccc3C)n2)nc2ccccc2c1=O	OX1R antag-2 71
COC(=O)c1ccc(/C=C(\C#N)c2nc3ccccc3s2)cc1	CHO parental Ca 49, OX1R antag-1 56
COc1ccc(CNC(=O)[C@@H](Cc2ccccc2)NC(=O)[C@H]2O[C@@H](n3ccc(=O)[nH]c3=O)[C@H](O)[C@@H]2O)cc1	none (no result: CHO parental Ca, OX1R antag-1, OX1R antag-2)
Cn1cc([N+](=O)[O-])c(C(=O)Nc2nccs2)n1	none
N#C/C(=C/c1ccc(-c2ccc(S(N)(=O)=O)cc2)o1)c1nc2ccccc2s1	CHO parental Ca 64, OX1R antag-1 80
COC(=O)c1sccc1NC(=O)CNC(=O)c1ccccc1	none
COc1ccc(C(CNC(=O)c2oc3c(Cl)cccc3c2C)N2CCCC2)cc1 (stereo not drawn)	none
COc1ccc(C(=O)Nc2nc3c(s2)Cc2cc(OC)ccc2-3)cc1	none
O=C(Cn1cnc2c(NCc3ccccc3)ncnc21)NCCCc1ccccc1	none
Nc1ccc(-c2nnnn2-c2ccc(N)cc2)cc1	CHO parental Ca 27.8
CCO/C=C1\SC(=S)N(c2ccc(Cl)cc2)C1=O	none
O=Cc1cc(-c2ccccc2)[nH]c1-c1ccccc1	CHO parental Ca 74
Cc1cccc(Nc2ncnc(N)c2[N+](=O)[O-])n1	OX1R antag-2 56
O=C1C2C3C=CC(CO)(O3)C2C(=O)N1c1ccc(-c2ccccc2)cc1 (stereo not drawn)	CHO parental Ca 60.7 (no result: TAAR1 antag, TAAR1 agonist)
COC(=O)c1sccc1NC(=O)Nc1ccc(C)c(C)c1	none (no result: CHO parental Ca, OX1R antag-1, OX1R antag-2)
COc1ccc(NC(=O)CSc2nnc(-c3ccccc3)n2N)cc1	none
CC(C)n1nnnc1C1c2ccccc2C(=O)N1Cc1ccco1 (stereo not drawn)	none (no result: CHO parental Ca, OX1R antag-1, OX1R antag-2)
CN1/C(=C\C(=O)COC(=O)c2ccc(O)cc2)C(C)(C)c2ccccc21	CHO parental Ca 54, OX1R antag-1 47
O=[N+]([O-])c1cc(C(F)(F)F)ccc1N1CCC(O)CC1	none
Nc1ncnc(Nc2ccccn2)c1[N+](=O)[O-]	OX1R antag-2 64
COc1cccc(OC)c1C(=O)Nc1ccc2c(c1)N(S(=O)(=O)c1cccs1)CCC2	none
O=C(CSc1ccc(-c2cccs2)nn1)NCc1ccccc1Cl	OX1R antag-2 70 (no result: TAAR1 antag, TAAR1 agonist)
CCc1nc2ccc(C(=O)NC3CCN(Cc4ccccc4)CC3)cn2c1N(C)Cc1ccc(N(C)C)cc1	none (no result: CHO parental Ca, OX1R antag-1, OX1R antag-2)
COC(=O)[C@]12C[C@H](CC(=O)N3CCN(C(=O)C4CC4)CC3)C(=O)N(Cc3ccc4c(c3)OCO4)C1=C[C@H](COCc1ccccc1)O[C@@H]2C	none (no result: CHO parental Ca, OX1R antag-1, OX1R antag-2)
COc1ccc(Cc2c(C3CCCCC3)nc3ccc(C)cn23)c(C)c1	none (no result: CHO parental Ca, OX1R antag-1, OX1R antag-2)
N#CC(C#N)=C(Nc1ccc(F)cc1)SCc1cccc(F)c1	OX1R antag-2 70.9
O=C(NCCn1cc(SCc2ccccc2F)c2ccccc21)c1c(F)cccc1F	CHO parental Ca 80.2, TAAR1 antag 82.7
c1ccc(-c2nc(-c3cccnc3)n[nH]2)cc1	none
CN(CCO)C(=O)c1nc[nH]c1C(=O)N1CCN(c2ccccc2)CC1	none (no result: CHO parental Ca, OX1R antag-1, OX1R antag-2)
O=C(Nc1ccc(Cl)cc1)N1CCCN(c2ccc(C(F)(F)F)cc2[N+](=O)[O-])CC1	OX1R antag-1 57
COC(=O)c1cccc(-n2c(C)cc(/C=C3\SC(=O)NC3=O)c2C)c1	none (no result: CHO parental Ca, OX1R antag-1, OX1R antag-2)
O=[N+]([O-])c1ccc(N/N=C/c2c[nH]c3ccccc23)c(S(=O)(=O)Nc2ccc(Cl)cc2)c1	none
CC(C)(C)c1cc(C2COC(=O)COCCOCC(=O)OCCOCCO2)cc(C(C)(C)C)c1O (stereo not drawn)	none (no result: CHO parental Ca, OX1R antag-1, OX1R antag-2)
CN1Cc2c(N3CCOCC3)nc3sc(C(=O)c4ccc(Br)cc4)c(N)c3c2CC1(C)C	CHO parental Ca 34.6
Cc1ccc(Cn2c(=N)n(CC(O)COc3ccccc3)c3ccccc32)cc1 (stereo not drawn)	CHO parental Ca 41, OX1R antag-1 52
CCN(CC(=O)Nc1c(F)cccc1F)C(=O)CCc1nc2cc(S(=O)(=O)N3CCOCC3)ccc2n1C	none
COc1ccc2c(c1OC)C(=O)N(c1cccc(NC(C)=O)c1)C2	none
C=CCC[C@H](Cc1ccc(F)cc1)C(=O)OC[C@@H](Cc1c[nH]c2ccccc12)NC(=O)[C@H](CC=C)CC(=O)N(CCO)Cc1ccccc1	TAAR1 antag 65
Cc1ccc(OCC(=O)N2N=C(C(F)(F)F)CC2(O)C(C)(C)C)cc1C (stereo not drawn)	CHO parental Ca 80.0
c1ccc(Nc2ccccc2Nc2ccccn2)nc1	CHO parental Ca 49, OX1R antag-1 50, OX1R antag-2 56
